Data published in ChEMBL document CHEMBL1129034, “Novel N6-(substituted-phenylcarbamoyl)adenosine-5'-uronamides as potent agonists for A3 adenosine receptors” (J Med Chem, 1996).

Legend:
[1] = biological target: Adenosine receptors; A1 & A3 (Rattus norvegicus) (UniProt P25099+P28647); assay: Selectivity, ratio between A1 receptor binding affinity / A3 receptor binding affinity; assay type: protein assay
Adenosine receptor A1 = biological target: T1, Adenosine receptor A1 (Rattus norvegicus, UniProt P25099); assay: Displacement of [3H]CHA from Adenosine A1 receptor in rat brain homogenates; assay type: tissue-based
T1 sequence (P25099 whole entry): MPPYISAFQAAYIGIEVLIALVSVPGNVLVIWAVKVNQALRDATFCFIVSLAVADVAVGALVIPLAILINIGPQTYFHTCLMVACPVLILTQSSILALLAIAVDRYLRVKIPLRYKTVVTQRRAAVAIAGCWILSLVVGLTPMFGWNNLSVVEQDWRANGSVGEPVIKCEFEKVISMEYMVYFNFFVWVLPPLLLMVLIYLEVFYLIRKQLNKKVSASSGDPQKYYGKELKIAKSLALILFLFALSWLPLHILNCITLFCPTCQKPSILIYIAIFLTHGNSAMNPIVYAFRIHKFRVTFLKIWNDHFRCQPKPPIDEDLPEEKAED

[2] = biological target: Adenosine receptor A2a and A3 (Rattus norvegicus) (UniProt P30543+P28647); assay: Selectivity, ratio between A2A receptor binding affinity / A3 receptor binding affinity; assay type: protein assay
Chain of Adenosine receptor A2a and A3 (Rattus norvegicus) (P30543 whole entry, looked up, one chain of several): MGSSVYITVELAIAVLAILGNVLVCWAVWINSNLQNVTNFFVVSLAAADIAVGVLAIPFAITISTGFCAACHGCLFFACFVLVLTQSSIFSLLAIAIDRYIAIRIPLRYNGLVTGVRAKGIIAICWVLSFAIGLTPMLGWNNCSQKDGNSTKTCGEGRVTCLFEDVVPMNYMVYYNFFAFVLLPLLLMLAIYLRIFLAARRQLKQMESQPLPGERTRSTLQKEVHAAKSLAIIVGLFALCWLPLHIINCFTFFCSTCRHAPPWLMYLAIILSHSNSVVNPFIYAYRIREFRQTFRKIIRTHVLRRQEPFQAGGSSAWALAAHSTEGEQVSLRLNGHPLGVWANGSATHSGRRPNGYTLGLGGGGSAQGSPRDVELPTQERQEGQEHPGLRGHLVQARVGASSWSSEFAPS

Adenosine receptor A2a = Adenosine receptor A2a (Rattus norvegicus, UniProt P30543); assay: Displacement of [3H]-CGS- 21680 from Adenosine A2A receptor in rat striatal homogenates
Chain of Adenosine receptor A2a (P30543 whole entry): as the sequence (P30543 whole entry, looked up, one chain of several) above
Method in brief: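 Rat striatal homogenates labelled with [3H]CGS 21680 for A2A; IC50 by probit analysis over at least six concentrations, Ki via Cheng-Prusoff using Kd 18.5 nM; n = 3-4, Ki ± SEM in nM.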

Adenosine receptor A3 = biological target: T2, Adenosine receptor A3 (Rattus norvegicus, UniProt P28647); assay: Displacement of [125I]AB-MECA from cloned rat Adenosine A3 receptor in stably transfected CHO cells; assay type: cell-based
T2 sequence (P28647 whole entry): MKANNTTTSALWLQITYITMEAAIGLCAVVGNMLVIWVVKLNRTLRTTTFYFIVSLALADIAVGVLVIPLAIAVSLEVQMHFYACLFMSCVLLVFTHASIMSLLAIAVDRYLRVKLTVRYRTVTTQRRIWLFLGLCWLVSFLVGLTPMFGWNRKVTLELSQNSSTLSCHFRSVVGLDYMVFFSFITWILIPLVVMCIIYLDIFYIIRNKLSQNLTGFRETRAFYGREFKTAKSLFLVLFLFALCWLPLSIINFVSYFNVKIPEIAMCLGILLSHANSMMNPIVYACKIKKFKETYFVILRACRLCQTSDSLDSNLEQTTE
Method in brief: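 Membranes from CHO cells stably expressing rat A3 receptor, labelled with [125I]AB-MECA; IC50 by probit analysis from at least six concentrations, converted to Ki by Cheng-Prusoff with Kd 1.48 nM; n = 3, Ki ± SEM in nM.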

SMILES | Selectivity [1] | Ki (Adenosine receptor A1) [nM] | Selectivity [2] | Ki (Adenosine receptor A2a) [nM] | Ki (Adenosine receptor A3) [nM]
CNC(=O)[C@H]1O[C@@H](n2cnc3c(NC(=O)Nc4cccc(Cl)c4)ncnc32)[C@H](O)[C@@H]1O | 4.8 | 550 | 58 | 6700 | 115
CCNC(=O)[C@H]1O[C@@H](n2cnc3c(NC(=O)Nc4ccccc4F)ncnc32)[C@H](O)[C@@H]1O | 2.2 | 77 | 15 | 528 | 34
CCNC(=O)[C@H]1O[C@@H](n2cnc3c(NC(=O)Nc4cccc(I)c4)ncnc32)[C@H](O)[C@@H]1O | 0.5 |  | 130 | 3940 | 30
CCNC(=O)[C@H]1O[C@@H](n2cnc3c(NC(=O)NC(C)(C)C)ncnc32)[C@H](O)[C@@H]1O | 0.75 | 1440 | 1.9 | 3670 | 1930
CCNC(=O)[C@H]1O[C@@H](n2cnc3c(NC(=O)Nc4cccc(Cl)c4)ncnc32)[C@H](O)[C@@H]1O | 10 | 45 | 96 | 420 | 4.4
CCNC(=O)[C@H]1O[C@@H](n2cnc3c(NC(=O)Nc4cccc(OC)c4)ncnc32)[C@H](O)[C@@H]1O | 2.7 | 113 | 92 | 3860 | 42
CCNC(=O)[C@H]1O[C@@H](n2cnc3c(NC(=O)Nc4ccccc4OC)ncnc32)[C@H](O)[C@@H]1O | 2.4 | 73 | 38 | 1160 | 30
CCCCCCCCNC(=O)Nc1ncnc2c1ncn2[C@@H]1O[C@H](C(=O)NCC)[C@@H](O)[C@H]1O | 1.4 | 448 | 9.4 | 3070 | 326
CNC(=O)[C@H]1O[C@@H](n2cnc3c(NC(=O)Nc4ccc(OC)cc4)ncnc32)[C@H](O)[C@@H]1O | 8.8 | 491 | 160 | 8750 | 56
CCNC(=O)[C@H]1O[C@@H](n2cnc3c(NC(=O)Nc4ccccc4Cl)ncnc32)[C@H](O)[C@@H]1O | 15 | 111 | 180 | 1340 | 7.4
CCNC(=O)[C@H]1O[C@@H](n2cnc3c(NC(=O)Nc4cccc(Br)c4)ncnc32)[C@H](O)[C@@H]1O | 0.9 | 252 | 1 | 286 | 275
CCNC(=O)[C@H]1O[C@@H](n2cnc3c(NC(=O)Nc4ccccc4I)ncnc32)[C@H](O)[C@@H]1O | 5.6 | 179 | 14 | 440 | 32

Other lines, results leading:

Selectivity [1] | Ki (Adenosine receptor A1) [nM] | Selectivity [2] | Ki (Adenosine receptor A2a) [nM] | Ki (Adenosine receptor A3) [nM] | SMILES
0.6 | 72 | 13 | 1490 | 114 | CCNC(=O)[C@H]1O[C@@H](n2cnc3c(NC(=O)Nc4ccc(Cl)cc4)ncnc32)[C@H](O)[C@@H]1O
2.6 | 103 | 16 | 611 | 39 | CCNC(=O)[C@H]1O[C@@H](n2cnc3c(NC(=O)Nc4cccc(F)c4)ncnc32)[C@H](O)[C@@H]1O
4.9 | 739 | 32 | 4830 | 150 | CCNC(=O)[C@H]1OC(n2cnc3c(NC(=O)Nc4ccc(C(F)(F)F)cc4)ncnc32)[C@H](O)[C@@H]1O (some centres undefined)
0.6 | 64 | 5.6 | 561 | 101 | CCNC(=O)[C@H]1O[C@@H](n2cnc3c(NC(=O)Nc4ccc(I)cc4)ncnc32)[C@H](O)[C@@H]1O
4.4 | 85 | 72 | 1380 | 19 | CCNC(=O)[C@H]1O[C@@H](n2cnc3c(NC(=O)Nc4ccc(F)cc4)ncnc32)[C@H](O)[C@@H]1O
9.1 | 700 | 30 | 2300 | 77 | CCNC(=O)[C@H]1OC(n2cnc3c(NC(=O)Nc4cccc(C(F)(F)F)c4)ncnc32)[C@H](O)[C@@H]1O (some centres undefined)
3.8 | 124 | 11 | 351 | 32.3 | CCNC(=O)[C@H]1O[C@@H](n2cnc3c(NC(=O)Nc4ccc(C)cc4)ncnc32)[C@H](O)[C@@H]1O
4.9 | 33 | 510 | 3360 | 6.6 | CCNC(=O)[C@H]1O[C@@H](n2cnc3c(NC(=O)Nc4ccc(OC)cc4)ncnc32)[C@H](O)[C@@H]1O
2.8 | 110 | 140 | 5360 | 39 | CCNC(=O)[C@H]1O[C@@H](n2cnc3c(NC(=O)Nc4ccccc4)ncnc32)[C@H](O)[C@@H]1O
7.4 | 384 | 190 | 10000 | 54 | CCNC(=O)[C@H]1O[C@@H](n2cnc3c(NC(=O)Nc4ccccc4C(F)(F)F)ncnc32)[C@H](O)[C@@H]1O
